NR1D1 modulator – modulators of Rev-erb alpha DNA binding, primary screen, biochemical, FITC-DNA, fluorescence polarization, uHTS | Rev-erbα–FITC-DNA binding, 90 min | Nuclear receptor subfamily 1 group D member 1 (Homo sapiens), P20393 | 0.79% of 370,000 active | AID 1259318, 2017 | activity, % at 10 µM;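 active means activity above about 14%, limit read from the data; passing the limit was not always enough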;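 further: 0% = DMSO wells with 35 nM protein and 100% = DMSO wells with 750 nM protein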
NR2E3 ag-1 – NR2E3 agonists in two-hybrid cells, primary screen, cell-based, luminescence, CHO-S, Gal4-NCOR/VP16-NR2E3; Photoreceptor-specific nuclear receptor (Homo sapiens), Q9Y5X4; luciferase; inhibition of corepressor binding, % at 3.98 µM; 0.35% of 360,000 active;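 active means inhibition above the mean of all tested compounds plus 3 SD, cut at about 70% in these data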;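 further: 0% = DMSO with NR2E3 transfected cells and 100% = cells lacking NR2E3 construct; higher means lower luciferase signal from less NR2E3 corepressor binding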
Target sequence (Q9Y5X4 whole entry, looked up, the tested form may be a part): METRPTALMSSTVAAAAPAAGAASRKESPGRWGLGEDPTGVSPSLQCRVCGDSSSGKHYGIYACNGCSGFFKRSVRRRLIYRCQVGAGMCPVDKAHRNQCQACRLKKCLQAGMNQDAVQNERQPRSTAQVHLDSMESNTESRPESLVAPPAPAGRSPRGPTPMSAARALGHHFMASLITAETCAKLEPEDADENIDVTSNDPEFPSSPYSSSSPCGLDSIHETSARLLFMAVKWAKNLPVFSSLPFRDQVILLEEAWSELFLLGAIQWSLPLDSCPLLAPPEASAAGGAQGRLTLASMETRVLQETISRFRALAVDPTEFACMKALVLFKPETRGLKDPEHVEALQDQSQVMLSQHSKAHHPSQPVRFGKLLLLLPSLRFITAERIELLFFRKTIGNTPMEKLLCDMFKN
PG9 Ab binder – binders of HIV-1 gp120 antibody PG9, primary screen, biochemical, TR-FRET; HIV-1 gp120 / PG9 antibody interaction; TR-FRET gp120-PG9 antibody binding; inhibition, % at 6.7 µM; 0.43% of 360,000 active; in the data active means inhibition above about 8.5%
NR2E3 ag-2 – inhibitors of NR2E3-RetCOR corepressor binding, primary screen, NR2E3 agonist project, biochemical, TR-FRET, GST-NR2E3, biotin-RetCOR. Photoreceptor-specific nuclear receptor (Homo sapiens), Q9Y5X4. 1536-well. inhibition of corepressor binding, % at 4.78 µM. 0.12% of 320,000 active. AID 2300, 2010;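 active means percent inhibition above the cutoff of mean plus 3 SD of all tested compounds, set per screening campaign, cut at about 20% in these data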;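 further: 0% = DMSO wells and 100% = biotin wells as full block of FRET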
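System: GST-tagged NR2E3 plus biotinylated RetCOR corepressor; Buffer or medium: pH 7.5 Tris-based buffer; Probe or stimulus: RetCOR corepressor, biotinylated, 7 nM; Doses: compound at 4.8 µM, single dose; Schedule: 5 h incubation at 4 °C; Technique: time-resolved FRET; Evaluation: percent inhibition of TR-FRET ratio; Replication: one well per compound, singlicate testing.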
Rev-erbA confirm – modulators of Rev-erb alpha DNA binding, confirmation, biochemical, FITC-DNA, fluorescence polarization, single point; shares compounds with NR1D1 modulator; 61% of 3,000 active; 90 min; AID 1259319, 2017; activation, % at 25 µM;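 active means activation at or above a set limit, or at least 3 SD above the negative control mean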;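 further: 0% = 35 nM protein with DMSO and 100% = 750 nM protein high control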
RORg counter – modulation of RORgamma DNA binding, dose response, counter-screen for Rev-erb alpha modulator project, biochemical, fluorescence polarization, FITC-DNA; shares compounds with NR1D1 modulator; purified RORgamma protein-FITC-DNA binding; IC50, µM; 8% of 910 active; AID 1259320, 2017;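 active means Compounds whose fitted half-maximal concentration for disrupting protein-DNA binding is below 10 micromolar; the record names Rev-erb in its text, so the target is in doubt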
* hit, by the source's call; i = inactive; x = not tested or not shown. Compounds with a hit are over-represented: about 1.4% of the library has one in this group of screens.

SMILES	NR1D1 modulator	NR2E3 ag-1	PG9 Ab binder	NR2E3 ag-2	Rev-erbA confirm	others
COC(=O)Cn1c(=NC(=O)CCS(=O)(=O)c2ccccc2)sc2c(OC)ccc(OC)c21	82*	-18	-1	4	39*	RORg counter=>40
Cc1[nH]c2ccccc2c1/C=C/c1cc[n+](C)cc1	251*	-18	-22	x	172*	RORg counter=>40
c1ccc(-n2ncc3c(NCc4ccc5c(c4)OCO5)ncnc32)cc1	1	-32	2	-1	x
O=C(CCN1C(=O)COc2ccccc21)NCc1cccnc1	2	-7	-1	0	x
CCCCOc1ccc(C(=O)n2ccc3ccc(-c4ccc5ccn(Cc6cccc(C(=O)OC)c6)c5c4)cc32)cc1	37*	x	x	x	21*
CCn1ccc(C(=O)Nc2sc3c(c2C(=O)OC)CCC3)n1	-4	-23	-1	x	x
COc1ccc(S(=O)(=O)N2CCOCC2)cc1NC(=O)c1cccc2c(=O)c(C)c(-c3ccccc3)oc12	69*	-17	1	2	37*
S=c1nc(C2COc3ccccc3O2)[nH][nH]1 (stereo unspecified)	3	-64	0	-2	x
CC(=O)c1cccc(NC(=O)c2csc(-n3nc(C)cc3C(F)(F)F)n2)c1	78*	-3	-1	-3	70*	RORg counter=>40
COc1ccc(-n2nc(C(=O)NCC(=O)N3CCN(c4ccccn4)CC3)c3ccccc3c2=O)c(OC)c1	-3	-71	-1	2	x
N#CC1=C(N)NC(=S)C(C(N)=O)C1c1ccccc1F (stereo unspecified)	-2	11	-1	-2	x
COC(=O)C1CN(Cc2ccc(OC)cc2)CCS(=O)(=O)N1Cc1ccccc1 (stereo unspecified)	2	x	x	x	x
Cc1ccc(C(=O)/C=C/c2c[nH]c3ccccc23)cc1	8	-61	-3	3	x
Cc1ccc(C)c(OCCC(=O)NCCc2ccc(Cl)cc2)c1	23*	6	4	0	27*
CC(=O)Nc1ccc(NS(=O)(=O)c2ccc(-c3cnc(C4CC4)o3)cc2)cc1	-3	0	0	-1	x
Cn1cc(Cl)c(C(=O)Nc2nc3ccc(Cl)cc3s2)n1	83*	-41	8	-2	25*
Cc1cc(C)c2nc(SCC(=O)Nc3ccc(S(=O)(=O)N4CCCC4)cc3)c(C)cc2c1	13	-36	2	-3	x
O=c1c2cnn(-c3ccccc3)c2nc(-c2cccs2)n1-c1ccc(Cl)cc1	23*	-6	0	1	10
Cc1ccc(-c2cc(-c3nnc(SCC(=O)NC4CCCCC4)n3N)[nH]n2)cc1	14	x	x	x	x
Cc1c(C(=O)OCC(=O)Nc2ccc(S(N)(=O)=O)cc2)oc2c1ccc1ccccc12	16*	-8	5	4	18
CC12CN3CC(C)(CN(C1)C3c1cc(Br)ccc1O)C2=O (stereo unspecified)	18	-15	1	0	x
COC(=O)[C@H](C)NC(=O)C(Cc1ccc2c(c1)OCO2)NC(C)=O (stereo partly specified)	-6	x	x	x	x
CCCCCCCCCC(=O)OC1(c2ccc(Cl)cc2)CCN(CCCC(=O)c2ccc(F)cc2)CC1	-7	x	x	x	x
CCCCN(C(=O)c1ccc(-c2ccc(Cl)cc2)o1)c1c(N)n(CC(C)C)c(=O)[nH]c1=O	18*	8	-2	6	-16
CCCCCCc1nc2nc(Cl)c(Cl)nc2[nH]1	22*	-2	-2	x	-2
SMILES	NR1D1 modulator	NR2E3 ag-1	PG9 Ab binder	NR2E3 ag-2	Rev-erbA confirm	others
N#C/C(=C/C1=C(N2CCOCC2)C(=C/c2ccccc2)/CC1)C(=O)Nc1ccccc1F	19*	-41	-2	x	18*
C[C@]12CCC(=O)C=C1CCC1C2[C@@H](O)C[C@@]2(C)C1CC[C@]2(O)C(=O)CO (stereo partly specified)	-7	x	x	x	x
CNC(=O)CN(CCN(CCN(CC(=O)O)CC(=O)NC)CC(=O)O)CC(=O)O	-1	x	x	x	x
CCOC(=O)c1sc(NC(=S)NC(=O)c2ccccc2)nc1C	20*	-112	0	-2	0
CCOC(=O)c1sc2nc(C)nc(Nc3ccc(OC)cc3)c2c1C	31*	-10	2	-2	13
Cc1ccc[n+](-c2nc([O-])sc2/C=N/Nc2ccc([N+](=O)[O-])cc2)c1	26*	-12	-4	-4	14
CCC(C)n1ncn(-c2ccc(N3CCN(c4ccc(OC[C@H]5CO[C@](Cn6cncn6)(c6ccc(Cl)cc6Cl)O5)cc4)CC3)cc2)c1=O (stereo partly specified)	4	x	x	x	x
CCOc1ncccc1C(=O)OCc1cc(=O)oc2c(C)c(C)ccc12	34*	-17	-2	x	6
CCOc1ccc(/C(O)=C2/C(=O)C(=O)N(CCCn3ccnc3)C2c2cccs2)cc1Cl (stereo unspecified)	48*	-87	8	7	47*
COc1ccc(C2/C(=C(\O)c3ccc4c(c3)OCCO4)C(=O)C(=O)N2Cc2cccnc2)cc1 (stereo unspecified)	3	-26	8	10	x
O=C1c2cccc3cccc(c23)N1Cc1ccc(F)cc1	1	-23	-2	1	x
Cc1cccc(N2C(=O)c3cccc4cccc(c34)C2=O)c1	-2	-61	2	1	x
O=C(CCc1ccccc1)N[C@H]1C(=O)CCC[C@]12C(=O)N(Cc1ccccc1)c1ccccc12	1	x	x	x	x
C[C@H]1[C@@H](OC(=O)NCc2cccs2)CC[C@@]23CCCN2C(=O)CCC[C@@H]13	-6	x	x	x	x
Cc1cccc(N2C(=O)c3cccc4c(N)ccc(c34)C2=O)c1	245*	-39	-7	-7	199*	RORg counter=i
COC(=O)C1CCCN(C(=O)C(Cc2ccc3c(c2)OCO3)NC(C)=O)C1 (stereo unspecified)	0	x	x	x	x
COc1ccc(-c2cn(-c3ccc(C)cc3C)c(=S)[nH]2)cc1OC	23*	9	1	0	-2
Cc1c(Cl)ccc2c(C(N)=O)cc(-c3ccccn3)nc12	41*	2	2	-7	35*	RORg counter=>40
CC(/C=C/c1ccccc1F)=N\NC(=O)c1cccc(F)c1	17*	-57	-1	0	1
O=C1CC(c2cccc(Cl)c2)Cc2nc(N3CCN(c4ccccc4)CC3)ncc21 (stereo unspecified)	37*	-13	1	2	19*
N#Cc1c(-c2ccccc2Cl)cc(-c2ccccc2)nc1Br	32*	-1	4	5	22*
CN(C)C(=O)CSc1cnc2ccccc2n1	-6	-4	1	2	x
COc1ccc(C(=O)NCCNc2nc3cc(C)cc(C)c3cc2C#N)nc1	23*	x	-2	x	45*	RORg counter=>40
C=CCOc1ccc(C2C(C(=O)c3cccs3)=C(O)C(=O)N2c2nnc(C)s2)cc1 (stereo unspecified)	34*	-13	2	3	54*	RORg counter=>40
COc1cc2c(cc1NC(=O)CN1CCN(S(=O)(=O)c3ccc(C)cc3)CC1)oc1ccccc12	27*	12	-1	5	19*
